A short description of data set [1]: Cytotoxicity against human A549 cells measured after 48 hrs by MTT assay. The format is functional, cell-based. The note with it: A549, 48 h. The gist of the method:
(§1)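 MTT growth assay; cells seeded at 5×10³/well in RPMI1640 with 10% heat-inactivated FBS, attached 4–6 h, then exposed to five concentrations (0.01–100 μM, compounds dissolved in saline) for 48 h at 37 °C, 5% CO₂. MTT added for 4 h, formazan dissolved in DMSO, absorbance read at 490 nm. IC50 taken from log plot of percent of control versus concentration; means ± SD of triplicate experiments.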
On the technique in general: Tetrazolium dyes change colour on reduction, which living cells bring about.

Data set [2] can be described thus: Cytotoxicity against human HepG2 cells measured after 48 hrs by MTT assay. The format is functional, cell-based. The note with it: HepG2, 48 h. The gist of the method: as §1
Data set [3] in a line: Cytotoxicity against human HeLa cells measured after 48 hrs by MTT assay. The format is functional, cell-based. The gist of the method: as §1
Data set [4] is described as follows: Cytotoxicity against human HCT8 cells measured after 48 hrs by MTT assay. Format: functional, cell-based. The note with it: HCT-8, 48 h. Summed up: as §1
The nature of data set [5]: Cytotoxicity against human WI38 cells measured after 48 hrs by MTT assay. The format is toxicity, cell-based, WI-38. Summed up: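 MTT growth inhibition in WI-38 lung fibroblasts. Cells seeded at 5×10³/well in RPMI1640 with 10% heat-inactivated FBS, attached 4–6 h, then exposed 48 h at 37 °C, 5% CO₂ to five concentrations (0.01–100 μM, saline-dissolved). MTT 4 h, DMSO solubilisation, A490. IC50 from log plot of percent control vs concentration; triplicate, mean ± SD.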

The nature of data set [6]: Octanol-water partition coefficient, log P of the compound. Format: physicochemical. The settings on record: read-out: logP. Summed up:
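Partition coefficient P = compound concentration in 1-octanol / compound concentration in water.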

Data set [7] in a line: Inhibition of human RBC PP2A assessed as reduction in free phosphate ion release using Lys-Arg-pThr-Ile-Arg as substrate preincubated for 10 mins followed by substrate addition measured after 60 mins by malachite green method. The gist of the method: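 Purified PP2A (0.6 mU/well) preincubated with inhibitor 10 min at 37 °C. Reaction started with 200 μM Lys-Arg-pThr-Ile-Arg in 50 mM Tris-HCl pH 7.0, 100 μM CaCl₂; 60 min at room temperature. Released phosphate read by malachite green at 650 nm after 10 min; enzyme-plus-buffer blanks. IC50 from dose–response; mean of three independent experiments in duplicate.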

For data set [8], the system named is HepG2. Nature of the data set: Inhibition of PP2A in human HepG2 cells assessed as residual activity by measuring phosphopeptide substrate level at 1 uM using RRAT(pT)VA as substrate preincubated for 24 hrs followed by substrate addition measured after 30 mins by molybdate dye based assay relative to control. The format is cell-based. Summed up:
(§2)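 HepG2 cells treated 24 h in six-well plates, lysed, endogenous phosphate removed. Lysate incubated 30 min at 37 °C with phosphopeptide RRAT(pT)VA (5 μL of 1 mM). Stopped with molybdate dye mix; A600 after 15 min. Activity from phosphate standard curve, expressed relative to untreated control; mean ± SD.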

Data set [9] deals with HepG2. Nature of the data set: Inhibition of PP2A in human HepG2 cells assessed as residual activity by measuring phosphopeptide substrate level at 2 uM using RRAT(pT)VA as substrate preincubated for 24 hrs followed by substrate addition measured after 30 mins by molybdate dye based assay relative to control. The format is cell-based. The gist of the method: as §2
For data set [10], the system named is HepG2. Put plainly: Inhibition of PP2A in human HepG2 cells assessed as residual activity by measuring phosphopeptide substrate level at 5 uM using RRAT(pT)VA as substrate preincubated for 24 hrs followed by substrate addition measured after 30 mins by molybdate dye based assay relative to control. The format is cell-based. The gist of the method:
as §2

The test system of data set [11] is HepG2. Nature of the data set: Inhibition of PP2A in human HepG2 cells assessed as reduction in phosphopeptide substrate level using RRAT(pT)VA as substrate preincubated for 24 hrs followed by substrate addition measured after 30 mins by molybdate dye based assay. Format: cell-based. Summed up: as §2
The species entered for a further data set is Homo sapiens. Put plainly: Inhibition of human topoisomerase-2 catalytic activity assessed as reduction in pBR322 supercoiled DNA relaxation up to 100 uM measured after 60 mins by ethidium bromide staining agarose gel electrophoresis. The gist of the method: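 Relaxation assay with supercoiled pBR322 (250 ng/μL) and topoisomerase II (4 units) in kit buffer, 20 μL, 60 min at 37 °C. Compound at 50 or 100 μM. Stopped with 10% SDS, proteinase K, chloroform/isoamyl alcohol extraction. Run on 1% agarose in TAE pH 8.0, ethidium bromide stained.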

The test system of data set [12] is HepG2. Nature of the data set: Induction of cell cycle arrest in human HepG2 cells assessed as accumulation at G2/M phase measured after 24 hrs by propidium iodide staining based flow cytometry. Format: functional. The gist of the method:
(§3)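 HepG2 cells exposed 24 h to 0, 0.5 or 1 μM. (1–5)×10⁵ cells harvested, PBS-washed, fixed in 70% ice-cold ethanol at least overnight. Stained 15 min in dark with 1% Triton X-100, 0.01% RNase, 0.05% PI. Cell-cycle distribution by flow cytometry.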
For orientation: A flow cytometer gives signals particle by particle.

The subject of data set [13] is HepG2. Nature of the data set: Induction of cell cycle arrest in human HepG2 cells assessed as accumulation at G2/M phase at 0.5 uM measured after 24 hrs by propidium iodide staining based flow cytometry (reference value: 9.4%). Format: functional.
Data set [14] concerns HepG2. Put plainly: Induction of cell cycle arrest in human HepG2 cells assessed as accumulation at G2/M phase at 1 uM measured after 24 hrs by propidium iodide staining based flow cytometry (reference value: 9.4%). The format is functional.
Data set [15] relates to HepG2. Nature of the data set: Induction of cell cycle arrest in human HepG2 cells assessed as increase in cyclin B1 expression at 0.5 to 1 uM measured after 24 hrs by western blot method. The format is functional, cell-based. Summed up: (§4)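 HepG2 cells grown 24 h in flasks, then treated with 0, 0.5 or 1 μM for 24 h. Lysis in Tris/NP-40/SDS buffer with protease inhibitors; Bradford protein assay. 30 μg protein on 10% or 12% SDS-PAGE, PVDF transfer, milk block 2 h. Cyclin B1 or cdc2 antibodies (1:500–1:1000) overnight at 4 °C, then secondary. β-actin loading control.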
For orientation: In western blotting, separated proteins are transferred to a membrane and probed.

Data set [16] deals with HepG2. Put plainly: Induction of cell cycle arrest in human HepG2 cells assessed as decrease in G1 phase at 0.5 to 1 uM measured after 24 hrs by propidium iodide staining based flow cytometry. The format is functional. The gist of the method: as §3
Data set [17] concerns HepG2. Put plainly: Induction of cell cycle arrest in human HepG2 cells assessed as decrease in G1 phase by propidium iodide staining based flow cytometry. Format: functional. The note with it: TDE = time-dependent effect. Summed up: as §3
For data set [18], the system named is HepG2. Put plainly: Induction of cell cycle arrest in human HepG2 cells assessed as increase in cyclin B1 expression measured after 24 hrs by western blot method. Format: functional, cell-based. Summed up:
as §4

Data set [19] has as its system HepG2. Put plainly: Induction of cell cycle arrest in human HepG2 cells assessed as increase in cyclin cdc-2 expression measured after 24 hrs by western blot method. Format: functional, cell-based. The gist of the method:
as §4

For a further data set, the species on record is Bos taurus. Nature of the data set: Binding affinity to calf thymus DNA at 1 uM at pH 7.2 measured after 5 mins by fluorescence spectroscopic method. Summed up: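 CT DNA titrated (0–5 μM) into 1 μM compound in pH 7.2 PBS, equilibrated 5 min at 25 °C. Excitation at 318 nm, emission recorded over 280–400 nm. CT DNA samples in PBS at matching concentrations served as blanks.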

The record followed here is ChEMBL document CHEMBL3871269, “Conjugates of podophyllotoxin and norcantharidin as dual inhibitors of topoisomeraseⅡ and protein phosphatase 2A” (Eur J Med Chem, 2016).

The source made the active and inactive calls. The calls are words filed in the database; no cut-off is given here.

Broadly, the IC50 is the concentration needed to halve the response being measured. A word on the logP: it is the decadic logarithm of the partition coefficient of the neutral form, usually between octanol and water. For the molecule `COc1cc([C@@H]2c3cc4c(cc3[C@@H](NC(=O)CCCN3C(=O)C5C6CCC(O6)C5C3=O)[C@H]3COC(=O)[C@H]23)OCO4)cc(OC)c1O` (stereo partly specified), the concentration for half-maximal inhibition (IC50) is 4.57 µM in data set [1]; less than 0.01 µM in data set [2]; 4.33 µM in data set [3]; 3.48 µM in [4]; 0.49 µM in data set [7]. Besides, the IC50 at 48 h in [5] was greater than 100 µM. Besides, the logP in data set [6] worked out at 0.68. Further, the Activity with HepG2 [8] is 73%; in the data set on HepG2 [9], 32%; in the data set with HepG2 [10], 27%; in the data set with HepG2 [12], “Dose-dependent effect”; in the data set on HepG2 [13], 27.6%; with HepG2 [14], 58.6%. Besides, the Activity entry is “Tde” with HepG2 [17], “Dose-dependent effect” in the data set with HepG2 [18] and “Dose-dependent effect” in the data set with HepG2 [19]. For the same molecule, the inhibition entry with HepG2 [11] is “Dose-dependent effect”. Also, the inhibition entry in the data set listed under Homo sapiens was “Active”. Moreover, the result in the data set on HepG2 [15], with HepG2 [16] and in the data set filed under Bos taurus was Active.
